From ChEMBL document CHEMBL4041548, “Ester Prodrugs of IHVR-19029 with Enhanced Oral Exposure and Prevention of Gastrointestinal Glucosidase Interaction” (ACS Med Chem Lett, 2017)
pEC50, pIC50: −log10 of the molar value. The source made the active and inactive calls. The rule behind the calls is not given here.

Legend:
Mus musculus [1] = assay: Prodrug activation in BALB/c mouse assessed as 3-(tert-butyl)-1-cyclohexyl-1-(6-((2R,3R,4R,5S)-3,4,5-trihydroxy-2-(hydroxymethyl)piperidin-1-yl)hexyl)urea Cmax at 100 mg/kg, po administered as single dose by LC-MS/MS analysis; type: organism-based; parameters: dose 100 mg/kg, route oral; settings: in vivo
Outline: (§1)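 Male BALB/c mice dosed with the prodrugs or the parent orally (25 or 100 mg/kg) or intravenously (5 mg/kg). The parent compound was quantified in plasma and PK parameters were derived from it. The first sampling point was 5 min post-dose, and prodrugs were tracked up to 4 h.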

[2] = Stability in simulated intestinal fluid assessed as parent compound remaining at 5 uM measured after 4 hrs by LC-MS/MS analysis
Outline: (§2)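 Chemical stability assessed by incubation in simulated gastric fluid and simulated intestinal fluid; percent of compound remaining was measured.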

[3] = Inhibition of pig liver endoplasmic reticulum alpha glucosidase-2 using 4-methylumbelliferyl-alpha-D-glucoside as substrate measured after 60 mins by fluorescence analysis; parameters: species or system Sus scrofa
[4] = Metabolic stability in pooled mouse liver microsomes assessed as parent compound remaining at 200 uM measured after 60 mins in presence of NADPH and UDPGA by LC-MS/MS analysis; type: ADME, microsome; settings: read-out: Stability
Outline: (§3)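 Prodrugs or parent incubated in pooled human or mouse liver microsomes for up to 60 min, with or without cofactor. Percent remaining and percent conversion to the parent were measured.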

[5] = Half life in pooled human liver microsomes at 200 uM by LC-MS/MS analysis; type: ADME, microsome; settings: liver microsomes; outline: as §3
[6] = Metabolic stability in pooled human liver microsomes assessed as parent compound remaining at 200 uM measured after 60 mins by LC-MS/MS analysis; type: ADME, microsome; settings: liver microsomes, read-out: Stability; outline: as §3
Bos taurus = species on record: Bos taurus; assay: Inhibition of endoplasmic reticulum alpha-glucosidase in MDBK cells infected with Bovine Viral Diarrhea virus assessed as reduction in BVDV envelope glycoprotein E2 level at 3 to 100 uM by immunoblot analysis; type: cell-based
Outline: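 MDBK cells infected with BVDV, then treated with various concentrations of the compounds. Cell lysates were run on SDS-PAGE and immunoblotted for the E2 envelope glycoprotein, looking for a mobility shift and lower intensity, with β-actin as internal control.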

Mus musculus [7] = assay: Prodrug activation in BALB/c mouse assessed as 3-(tert-butyl)-1-cyclohexyl-1-(6-((2R,3R,4R,5S)-3,4,5-trihydroxy-2-(hydroxymethyl)piperidin-1-yl)hexyl)urea Cmax at 25 mg/kg, po administered as single dose by LC-MS/MS analysis; type: organism-based; parameters: dose 25 mg/kg, route oral; settings: in vivo; outline: as §1
[8] = Prodrug activation in mouse intestinal S9 fraction assessed as 3-(tert-butyl)-1-cyclohexyl-1-(6-((2R,3R,4R,5S)-3,4,5-trihydroxy-2-(hydroxymethyl)piperidin-1-yl)hexyl)urea formation by measuring prodrug remaining at 200 uM measured after 1 hr in presence or absence of NADPH by LC-MS/MS analysis; parameters: species or system Intestine; settings: s9, 1 h
Outline: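 Compounds incubated with intestinal S9 fraction for 1 h. Percent prodrug remaining and percent conversion to the parent were measured.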

[9] = Inhibition of pig liver endoplasmic reticulum alpha glucosidase-1 using 4-methylumbelliferyl-alpha-D-glucoside as substrate measured after 90 mins by fluorescence analysis; parameters: species or system Sus scrofa
[10] = Metabolic stability in human plasma assessed as parent compound remaining at 5 uM measured after 2 hrs by LC-MS/MS analysis; type: ADME, cell-free; settings: read-out: Stability
Outline: (§4)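 Compounds incubated in human or mouse plasma for 2 h. Percent remaining and percent conversion to the parent were determined.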

[11] = Prodrug activation in simulated intestinal fluid assessed as 3-(tert-butyl)-1-cyclohexyl-1-(6-((2R,3R,4R,5S)-3,4,5-trihydroxy-2-(hydroxymethyl)piperidin-1-yl)hexyl)urea formation at 5 uM measured after 4 hrs by LC-MS/MS analysis; outline: as §2
Mus musculus [12] = assay: Prodrug activation in BALB/c mouse assessed as 3-(tert-butyl)-1-cyclohexyl-1-(6-((2R,3R,4R,5S)-3,4,5-trihydroxy-2-(hydroxymethyl)piperidin-1-yl)hexyl)urea AUC(0 to infinity) at 5 mg/kg, iv as bolus administration by LC-MS/MS analysis; type: organism-based; parameters: dose 5 mg/kg, route intravenous, time infinity; settings: in vivo
[13] = Inhibition of endoplasmic reticulum alpha-glucosidase in human Huh7.5 cells infected with DENV assessed as reduction in viral growth by measuring DENV RNA level by qRT-PCR method; type: cell-based
Outline: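 Huh7.5 cells infected with dengue virus and treated with a concentration series of the compounds (n = 4). DENV RNA was quantified by qRT-PCR and the EC50 was calculated.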

[14] = Apparent permeability of the compound across apical side to basolateral side in human Caco2 cells assessed as drug recovery at 5 uM measured after 2 hrs by LC-MS/MS analysis; type: ADME, cell-based; settings: Caco-2, read-out: Drug recovery
[15] = Metabolic stability in pooled mouse liver microsomes assessed as parent compound remaining at 200 uM measured after 60 mins by LC-MS/MS analysis; type: ADME, microsome; settings: liver microsomes, read-out: Stability; outline: as §3
Mus musculus [16] = assay: Prodrug activation in BALB/c mouse assessed as 3-(tert-butyl)-1-cyclohexyl-1-(6-((2R,3R,4R,5S)-3,4,5-trihydroxy-2-(hydroxymethyl)piperidin-1-yl)hexyl)urea Cmax at 5 mg/kg, iv as bolus administration by LC-MS/MS analysis; type: organism-based; parameters: dose 5 mg/kg, route intravenous; settings: in vivo; outline: as §1
Mus musculus [17] = assay: Prodrug activation in BALB/c mouse assessed as 3-(tert-butyl)-1-cyclohexyl-1-(6-((2R,3R,4R,5S)-3,4,5-trihydroxy-2-(hydroxymethyl)piperidin-1-yl)hexyl)urea Tmax at 5 mg/kg, iv as bolus administration by LC-MS/MS analysis; type: organism-based; settings: in vivo; outline: as §1
Mus musculus [18] = assay: Prodrug activation in BALB/c mouse assessed as 3-(tert-butyl)-1-cyclohexyl-1-(6-((2R,3R,4R,5S)-3,4,5-trihydroxy-2-(hydroxymethyl)piperidin-1-yl)hexyl)urea AUC(0 to infinity) at 25 mg/kg, po administered as single dose by LC-MS/MS analysis; type: organism-based; parameters: dose 25 mg/kg, time infinity, route oral; settings: in vivo
Mus musculus [19] = assay: Prodrug activation in BALB/c mouse assessed as 3-(tert-butyl)-1-cyclohexyl-1-(6-((2R,3R,4R,5S)-3,4,5-trihydroxy-2-(hydroxymethyl)piperidin-1-yl)hexyl)urea half life at 5 mg/kg, iv as bolus administration by LC-MS/MS analysis; type: organism-based; settings: in vivo; outline: as §1
Mus musculus [20] = assay: Prodrug activation in BALB/c mouse assessed as 3-(tert-butyl)-1-cyclohexyl-1-(6-((2R,3R,4R,5S)-3,4,5-trihydroxy-2-(hydroxymethyl)piperidin-1-yl)hexyl)urea AUC(0 to infinity) at 100 mg/kg, po administered as single dose by LC-MS/MS analysis; type: organism-based; parameters: dose 100 mg/kg, route oral, time infinity; settings: in vivo
[21] = Apparent permeability of the compound across basolateral side to apical side in human Caco2 cells assessed as drug recovery at 5 uM measured after 2 hrs by LC-MS/MS analysis; type: ADME, cell-based; settings: Caco-2, read-out: Drug recovery
[22] = Metabolic stability in mouse plasma assessed as parent compound remaining at 5 uM measured after 2 hrs by LC-MS/MS analysis; type: ADME, cell-free; settings: read-out: Stability; outline: as §4
Mus musculus [23] = assay: Prodrug activation in BALB/c mouse assessed as 3-(tert-butyl)-1-cyclohexyl-1-(6-((2R,3R,4R,5S)-3,4,5-trihydroxy-2-(hydroxymethyl)piperidin-1-yl)hexyl)urea half life at 25 mg/kg, po administered as single dose by LC-MS/MS analysis; type: organism-based; settings: in vivo; outline: as §1
Mus musculus [24] = assay: Prodrug activation in BALB/c mouse assessed as 3-(tert-butyl)-1-cyclohexyl-1-(6-((2R,3R,4R,5S)-3,4,5-trihydroxy-2-(hydroxymethyl)piperidin-1-yl)hexyl)urea Tmax at 25 mg/kg, po administered as single dose by LC-MS/MS analysis; type: organism-based; settings: in vivo; outline: as §1

Compound	Cmax (Mus musculus [1]) [ng/mL]	Stability [2] [%]	pIC50 [3]	remaining at 1 h, 200 µM [4] [%]	half-life at 200 µM [5] [min]	remaining at 1 h, 200 µM [6] [%]	inhibition (Bos taurus)	Cmax (Mus musculus [7]) [ng/mL]	Stability [8] [%]	pIC50 [9]	remaining at 2 h, 5 µM [10] [%]	Drug metabolism [11] [%]	AUC (Mus musculus [12]) [ng·mL·h]	pEC50 [13]	recovery at 2 h, 5 µM [14] [%]	remaining at 1 h, 200 µM [15] [%]	Cmax (Mus musculus [16]) [ng/mL]	Tmax (Mus musculus [17]) [min]	AUC (Mus musculus [18]) [ng·mL·h]	t1/2 (Mus musculus [19]) [min]	also measured
CCCC(=O)OC[C@@H]1[C@@H](OC(=O)CCC)[C@H](OC(=O)CCC)[C@@H](OC(=O)CCC)CN1CCCCCCN(C(=O)NC(C)(C)C)C1CCCCC1	998	72	< 4.00	10	14	4	Active	319	< 50	< 4.10	106	0	2288	4.79	< 60	12	15733	4.98	529	50.4	AUC (Mus musculus [20]): 3884 ng·mL·h; recovery at 2 h, 5 µM [21]: < 60%; remaining at 2 h, 5 µM [22]: 0%; t1/2 (Mus musculus [23]): 103 min; Tmax (Mus musculus [24]): 15 min
CC(C)C(=O)OC[C@@H]1[C@@H](OC(=O)C(C)C)[C@H](OC(=O)C(C)C)[C@@H](OC(=O)C(C)C)CN1CCCCCCN(C(=O)NC(C)(C)C)C1CCCCC1	195	90	< 4.00	5	10	2	Active	104	< 50	< 4.10	100	0	569	4.02	< 60	7	1213	4.98	197	75	AUC (Mus musculus [20]): 362 ng·mL·h; recovery at 2 h, 5 µM [21]: < 60%; remaining at 2 h, 5 µM [22]: 0%; t1/2 (Mus musculus [23]): 34.8 min; Tmax (Mus musculus [24]): 30 min
CC(=O)OC[C@@H]1[C@@H](OC(C)=O)[C@H](OC(C)=O)[C@@H](OC(C)=O)CN1CCCCCCN(C(=O)NC(C)(C)C)C1CCCCC1	1597	91	< 4.00	0	3	0	Active	375	< 50	< 4.10	84	0	368	4.81	9	0	463	15	359	66.6	AUC (Mus musculus [20]): 1912 ng·mL·h; recovery at 2 h, 5 µM [21]: 42%; remaining at 2 h, 5 µM [22]: 0%; t1/2 (Mus musculus [23]): 84 min; Tmax (Mus musculus [24]): 15 min
